{"data": "Measurements of several laboratories", "cell line": "U-251", "observed": "cell growth or viability", "note": "Protocols differ between the studies behind these lines."}
{"SMILES": "Cc1cc(NC(=O)c2cccc3cc(-c4cccc5[nH]nc(N)c45)ccc23)ccc1F", "assay": "CCK-8", "setting": "72 h", "endpoint": "IC50", "value": "> 20000 nM"}
{"SMILES": "COc1cc(-c2ccc(-c3ccc(C(=N)N)nc3)s2)cc(OC)c1OC", "assay": "SRB", "endpoint": "GI50", "value": "1740 nM"}
{"SMILES": "COc1nc(OCc2cccc(-c3ccccc3)c2C)ccc1CNCCNC(C)=O", "assay": "MTT", "endpoint": "IC50", "value": "4300 nM"}
{"SMILES": "COc1ccc(C(=O)/C=C/c2cccnc2)cc1S(N)(=O)=O", "assay": "SRB", "setting": "10 µM", "endpoint": "inhibition", "value": "89%"}
{"SMILES": "COc1cccc(Oc2ccccc2NC(=O)CNC(=O)c2cccc3ccccc23)c1", "assay": "SRB", "setting": "48 h", "endpoint": "GI50", "value": "240 nM"}
{"SMILES": "COc1ccc(C(=O)/C=C/c2cccc(Br)c2)cc1S(N)(=O)=O", "assay": "SRB", "setting": "10 µM", "endpoint": "inhibition", "value": "198%"}
{"SMILES": "CC(=O)O[C@H]1C(=O)[C@@]2(C)[C@H]([C@H](OC(=O)c3ccccc3)[C@]3(O)C[C@H](OC(=O)[C@H](O)[C@@H](NC(=O)c4ccccc4)c4ccccc4)C(C)=C1C3(C)C)[C@]1(OC(C)=O)CO[C@@H]1C[C@@H]2O", "endpoint": "IC50", "value": "0.5 µg/mL"}
{"SMILES": "COc1ccc(-c2ccc(-c3ccc(C(=N)N)nc3)s2)cc1", "assay": "SRB", "endpoint": "GI50", "value": "1810 nM"}
{"SMILES": "O=C1Nc2ccccc2C1=NNc1nnc2n1N=C(c1ccccc1)CS2", "assay": "SRB", "setting": "10 µM", "endpoint": "inhibition", "value": "50%"}
